Activity calls are given as the source filed them. The rule behind the calls is not given here.
Tests used:
A-375 [1] = assay: Induction of apoptosis in human A375 cells at 5 uM after 24 hrs by AnnexinV-FITC/propidium iodide staining-based fluorimetric analysis (reference value: 2.6%); assay type: functional
A-375 [2] = assay: Upregulation of p53 mRNA expression in human A375 cells at 5 uM after 24 hrs by RT-PCR analysis; assay type: functional, cell-based
Outline: (§1)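 A375 cells treated 24 h at 5 μM; p53, p21, p27 and cyclin D1 transcripts quantified by qPCR, normalised to β-actin in each sample, compared with control.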

A549 = assay: Cytotoxicity against human A549 cells assessed as cell survival at 5 uM after 24 hrs by MTT assay relative to control; assay type: functional; conditions: A549, 24 h, read-out: Survival
Outline: (§2)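 Cells exposed to agent at 5 µM for 24 h, then growth and viability measured by MTT assay. Survival given as percent of untreated control.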

A-375 [3] = assay: Induction of apoptosis in human A375 cells assessed as increase in Bax protein level at 5 uM after 24 hrs by Western blotting analysis; assay type: functional, cell-based
Outline: (§3)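 Lysates from A375 cells exposed 24 h to 5 μM, or to a range of concentrations, immunoblotted with specific antibodies against Bcl-2, Bcl-xL, Bax, Bad, caspase-3 and PARP; actin probed as loading control; three separate experiments.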

A-375 [4] = assay: Cytotoxicity against human A375 cells assessed as cell survival at 5 uM after 24 hrs by MTT assay relative to control; assay type: functional; conditions: A-375, 24 h, read-out: Survival; outline: as §2
A-375 [5] = assay: Downregulation of cyclin D1 mRNA expression in human A375 cells at 5 uM after 24 hrs by RT-PCR analysis; assay type: functional, cell-based; outline: as §1
A-375 [6] = assay: Induction of apoptosis in human A375 cells assessed as decrease in Bcl-XL protein level at 5 uM after 24 hrs by Western blotting analysis; assay type: functional, cell-based; outline: as §3
A-375 [7] = assay: Induction of apoptosis in human A375 cells assessed as increase in Bad protein level at 5 uM after 24 hrs by Western blotting analysis; assay type: functional, cell-based; outline: as §3
A2058 = assay: Cytotoxicity against human A2058 cells assessed as cell survival at 5 uM after 24 hrs by MTT assay relative to control; assay type: functional; conditions: A2058, 24 h, read-out: Survival; outline: as §2
A-375 [8] = assay: Upregulation of p27 mRNA expression in human A375 cells at 5 uM after 24 hrs by RT-PCR analysis; assay type: functional, cell-based; outline: as §1
B16 = assay: Cytotoxicity against mouse B16 cells assessed as cell survival at 5 uM after 24 hrs by MTT assay relative to control; assay type: functional; conditions: B16, 24 h, read-out: Survival; outline: as §2
A-375 [9] = assay: Cytotoxicity against human A375 cells assessed as cell survival at 1 to 5 uM after 12 hrs by MTT assay relative to control; assay type: functional, cell-based
Outline: (§4)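 A375 cells seeded at 10,000 per well, attached overnight, then exposed in triplicate to 0, 1, 3 or 5 μM for 0, 12 or 24 h; viability by MTT absorbance versus untreated control; IC50 taken as mean of dose-response curves from three experiments.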

A-375 [10] = assay: Cytotoxicity against human A375 cells assessed as cell survival at 1 to 5 uM by MTT assay relative to control; assay type: functional, cell-based; conditions: TDE = time-dependent effect; outline: as §4
[11] = Cytotoxicity against human RPMI7951 cells assessed as cell survival at 5 uM after 24 hrs by MTT assay relative to control; assay type: functional; conditions: RPMI-7951, 24 h, read-out: Survival; outline: as §2
A-375 [12] = assay: Cell cycle arrest in human A375 cells assessed as accumulation at S phase after 24 hrs by propidium iodide staining-based flow cytometry (reference value: 11.8 +/- 0.1%); assay type: functional
A-375 [13] = assay: Cell cycle arrest in human A375 cells assessed as accumulation at sub-G1 phase after 24 hrs by propidium iodide staining-based flow cytometry (reference value: 7.7 +/- 0.1%); assay type: functional
A-375 [14] = assay: Induction of apoptosis in human A375 cells assessed as decrease in Bcl-2 protein level at 5 uM after 24 hrs by Western blotting analysis; assay type: functional, cell-based; outline: as §3
HEK-293T = assay: Cytotoxicity against human 293T cells assessed as cell survival at 5 uM after 24 hrs by MTT assay relative to control; assay type: functional; conditions: read-out: Survival; outline: as §2
A-375 [15] = assay: Cell cycle arrest in human A375 cells assessed as accumulation at G1 phase after 24 hrs by propidium iodide staining-based flow cytometry (reference value: 65.3 +/- 0.1%); assay type: functional
[16] = Cytotoxicity against human skin fibroblasts assessed as cell survival at 5 uM after 24 hrs by MTT assay relative to control; set-up: species or system Skin fibroblast; conditions: read-out: Survival; outline: as §2
A-375 [17] = assay: Cytotoxicity against human A375 cells assessed as cell survival after 12 to 24 hrs by MTT assay relative to control; assay type: functional, cell-based; outline: as §4
Ca9-22 = assay: Cytotoxicity against human Ca9-22 cells assessed as cell survival at 5 uM after 24 hrs by MTT assay relative to control; assay type: functional; conditions: Ca9-22, 24 h, read-out: Survival; outline: as §2
A-375 [18] = assay: Cell cycle arrest in human A375 cells assessed as accumulation at G2/M phase after 24 hrs by propidium iodide staining-based flow cytometry (reference value: 15.2 +/- 0.6%); assay type: functional
A-375 [19] = assay: Upregulation of p21 mRNA expression in human A375 cells at 5 uM after 24 hrs by RT-PCR analysis; assay type: functional, cell-based; outline: as §1
A-375 [20] = assay: Induction of apoptosis in human A375 cells assessed as increase in Bad protein level after 24 hrs by Western blotting analysis; assay type: functional, cell-based; outline: as §3
A-375 [21] = assay: Induction of apoptosis in human A375 cells assessed as cleavage of PARP after 24 hrs by Western blotting analysis; assay type: functional, cell-based; outline: as §3
A-375 [22] = assay: Induction of apoptosis in human A375 cells assessed as cleavage of caspase-3 after 24 hrs by Western blotting analysis; assay type: functional, cell-based; outline: as §3
A-375 [23] = assay: Induction of apoptosis in human A375 cells assessed as decrease in Bcl-2 protein level after 24 hrs by Western blotting analysis; assay type: functional, cell-based; outline: as §3
Escherichia coli = assay: Binding affinity to Escherichia coli pBR322 DNA assessed as DNA unwinding at 10 to 1000 uM after 12 hrs by agarose gel electrophoresis
Outline: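 Negatively supercoiled pBR322 plasmid (0.4 μg) incubated 12 h in TE buffer with increasing compound concentrations (0–1000 μM); samples run 2.5 h on 1% agarose gel; unwinding read as reduced mobility.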

A-375 [24] = assay: Induction of apoptosis in human A375 cells assessed as decrease in Bcl-XL protein level after 24 hrs by Western blotting analysis; assay type: functional, cell-based; outline: as §3
A-375 [25] = assay: Induction of apoptosis in human A375 cells assessed as increase in Bax protein level after 24 hrs by Western blotting analysis; assay type: functional, cell-based; outline: as §3

Row | SMILES | Activity (A-375 [1]) [%] | Activity (A-375 [2]) | viability at 5 µM (A549) [%] | Activity (A-375 [3]) | viability at 5 µM (A-375 [4]) [%] | Activity (A-375 [5]) | Activity (A-375 [6]) | Activity (A-375 [7]) | viability at 5 µM (A2058) [%] | Activity (A-375 [8]) | viability at 5 µM (B16) [%] | Activity (A-375 [9]) | Activity (A-375 [10]) | viability at 5 µM [11] [%] | Activity (A-375 [12]) [%] | Activity (A-375 [13]) [%] | Activity (A-375 [14]) | viability at 5 µM (HEK-293T) [%] | Activity (A-375 [15]) [%] | viability at 24 h, 5 µM [16] [%] | other results
1 | COc1cccc(-c2cn(C/C=C\COc3cc4c(cc3OC)C(=O)N3CCC[C@H]3C=N4)nn2)c1 | 16.4 | Active | 100 | Active | 48.4 | Active | Active | Active | 40.7 | Active | 74.2 | inactive | tde | 65.3 | 6.7 | 7.7 | Active | 42.8 | 82.3 | 90.4 | Activity (A-375 [17]): Dose-dependent effect; viability at 5 µM (Ca9-22): 50%; Activity (A-375 [18]): 3.3%; Activity (A-375 [19]): Active
2 | COc1cc2c(cc1OC/C=C\Cn1cc(-c3ccccc3OC)nn1)N=C[C@@H]1CCCN1C2=O | 11.1 | Active | 102 | Active | 58.4 | Active | Active | Active | 63.1 | Active | 66.3 | inactive | tde | 75.1 | 5.1 | 11.7 | Active | 51.1 | 81.9 | 84.7 | Activity (A-375 [17]): Dose-dependent effect; viability at 5 µM (Ca9-22): 105%; Activity (A-375 [18]): 1.3%; Activity (A-375 [19]): Active
3 | COc1ccc(-c2cn(C/C=C\COc3cc4c(cc3OC)C(=O)N3CCC[C@H]3C=N4)nn2)cc1 | 12.1 | Active | 98.2 | Active | 38.7 | Active | Active | Active | 42 | Active | 62.8 | inactive | tde | 66.4 | 7.2 | 7.1 | Active | 46.7 | 82.3 | 90.3 | Activity (A-375 [17]): Dose-dependent effect; viability at 5 µM (Ca9-22): 55.5%; Activity (A-375 [18]): 3.4%; Activity (A-375 [19]): Active
4 | COc1cc2c(cc1OC/C=C\Cn1cc(-c3ccccc3)nn1)N=C[C@@H]1CCCN1C2=O | 23.1 | Active | 65.6 | Active | 22.4 | Active | Active | Active | 45.7 | Active | 33.9 | inactive | tde | 55.9 | 5.9 | 8.9 | Active | 74.1 | 83 | 87.7 | Activity (A-375 [20]): Dose-dependent effect; Activity (A-375 [21]): Dose-dependent effect; Activity (A-375 [22]): Dose-dependent effect; Activity (A-375 [23]): Dose-dependent effect; Activity (Escherichia coli): Active; Activity (A-375 [24]): Dose-dependent effect; Activity (A-375 [25]): Dose-dependent effect; Activity (A-375 [17]): Dose-dependent effect; viability at 5 µM (Ca9-22): 25.6%; Activity (A-375 [18]): 2.2%; Activity (A-375 [19]): Active

— ChEMBL document CHEMBL3091328, “Synthesis, DNA-binding abilities and anticancer activities of triazole-pyrrolo[2,1-c][1,4]benzodiazepines hybrid scaffolds” (Bioorg Med Chem Lett, 2013)
